The values that follow come from the M2OR odorant receptor database.

Holding throughout (details): stereoisomer not certain
The target in assay [1] is T1, UniProt A2ATE5.
T1 sequence (whole entry): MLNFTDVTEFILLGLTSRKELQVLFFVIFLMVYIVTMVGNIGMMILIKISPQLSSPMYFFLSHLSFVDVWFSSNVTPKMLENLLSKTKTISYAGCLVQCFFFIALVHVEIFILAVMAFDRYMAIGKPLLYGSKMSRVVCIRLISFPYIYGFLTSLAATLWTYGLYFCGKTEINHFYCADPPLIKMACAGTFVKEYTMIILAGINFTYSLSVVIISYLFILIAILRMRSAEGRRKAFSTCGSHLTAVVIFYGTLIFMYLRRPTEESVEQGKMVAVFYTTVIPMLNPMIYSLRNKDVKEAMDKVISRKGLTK
Summed up:
(§1)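 Values were gathered from published papers (main text and supplementary material), with extra details requested from the original authors when needed, and checked for typos and inconsistencies. Each receptor–molecule pair is called responsive (active) if the original authors judged the measured signal statistically different from baseline, and non-responsive (inactive) otherwise. Assay methods varied by source, often transient mammalian cell-line luciferase assays. Recorded details include cell line, G-protein, co-transfected protein and tags.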

In assay [2] the target is T2, UniProt A2AVB0.
T2 sequence (whole entry): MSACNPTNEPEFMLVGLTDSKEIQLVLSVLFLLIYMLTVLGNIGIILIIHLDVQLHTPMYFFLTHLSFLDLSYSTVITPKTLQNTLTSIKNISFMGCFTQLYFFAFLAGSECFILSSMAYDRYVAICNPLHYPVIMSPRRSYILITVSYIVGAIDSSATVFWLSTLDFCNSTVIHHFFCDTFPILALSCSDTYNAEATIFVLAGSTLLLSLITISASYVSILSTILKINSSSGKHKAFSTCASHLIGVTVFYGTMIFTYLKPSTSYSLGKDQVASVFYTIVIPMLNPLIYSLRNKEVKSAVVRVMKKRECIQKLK
In a few lines:
as §1

For assay [3], the target named is T3, UniProt E9PVX1.
T3 sequence (whole entry): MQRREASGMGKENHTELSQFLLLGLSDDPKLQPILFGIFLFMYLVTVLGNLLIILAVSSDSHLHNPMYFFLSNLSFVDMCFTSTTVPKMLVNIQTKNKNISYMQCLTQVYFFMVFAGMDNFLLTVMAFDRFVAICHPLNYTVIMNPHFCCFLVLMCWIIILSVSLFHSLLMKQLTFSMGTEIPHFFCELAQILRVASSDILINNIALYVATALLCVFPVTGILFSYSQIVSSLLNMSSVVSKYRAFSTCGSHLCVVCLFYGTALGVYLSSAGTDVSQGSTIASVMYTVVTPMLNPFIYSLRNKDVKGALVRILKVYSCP
Summed up: as §1

The target of assay [4] is T4, UniProt E9PZ66.
T4 sequence (whole entry): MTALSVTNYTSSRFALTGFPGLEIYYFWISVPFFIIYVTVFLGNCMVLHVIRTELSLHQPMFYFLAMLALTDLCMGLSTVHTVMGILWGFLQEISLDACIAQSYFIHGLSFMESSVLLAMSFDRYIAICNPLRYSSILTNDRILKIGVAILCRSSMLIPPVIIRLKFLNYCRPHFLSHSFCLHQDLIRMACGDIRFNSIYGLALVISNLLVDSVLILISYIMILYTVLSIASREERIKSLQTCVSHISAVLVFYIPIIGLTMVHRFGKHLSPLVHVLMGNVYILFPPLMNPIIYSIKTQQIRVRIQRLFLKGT
Summed up:
as §1

The target in assay [5] is T5, UniProt E9Q4X7.
T5 sequence (whole entry): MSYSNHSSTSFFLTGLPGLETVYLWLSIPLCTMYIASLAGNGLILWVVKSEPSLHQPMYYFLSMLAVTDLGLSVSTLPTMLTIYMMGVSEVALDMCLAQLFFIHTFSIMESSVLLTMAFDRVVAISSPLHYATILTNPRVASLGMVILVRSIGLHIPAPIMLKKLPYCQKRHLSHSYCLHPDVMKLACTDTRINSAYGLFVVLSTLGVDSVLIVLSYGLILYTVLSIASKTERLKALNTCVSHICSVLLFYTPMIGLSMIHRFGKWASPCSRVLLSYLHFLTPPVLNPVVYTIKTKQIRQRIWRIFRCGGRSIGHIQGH
In a few lines: as §1

In assay [6] the target is T6, UniProt E9Q546.
T6 sequence (whole entry): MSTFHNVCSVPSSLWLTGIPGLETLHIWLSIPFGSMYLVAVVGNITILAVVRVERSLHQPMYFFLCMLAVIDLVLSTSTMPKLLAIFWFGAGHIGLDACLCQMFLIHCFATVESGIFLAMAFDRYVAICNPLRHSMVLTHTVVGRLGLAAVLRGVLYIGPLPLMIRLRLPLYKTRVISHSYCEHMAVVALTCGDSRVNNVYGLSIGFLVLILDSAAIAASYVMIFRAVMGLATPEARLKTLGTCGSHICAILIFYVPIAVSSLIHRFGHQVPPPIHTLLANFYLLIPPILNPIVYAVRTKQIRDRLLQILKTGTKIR
Summed up: as §1

Assay [7] concerns the target T7, UniProt E9Q6Z7.
T7 sequence (whole entry): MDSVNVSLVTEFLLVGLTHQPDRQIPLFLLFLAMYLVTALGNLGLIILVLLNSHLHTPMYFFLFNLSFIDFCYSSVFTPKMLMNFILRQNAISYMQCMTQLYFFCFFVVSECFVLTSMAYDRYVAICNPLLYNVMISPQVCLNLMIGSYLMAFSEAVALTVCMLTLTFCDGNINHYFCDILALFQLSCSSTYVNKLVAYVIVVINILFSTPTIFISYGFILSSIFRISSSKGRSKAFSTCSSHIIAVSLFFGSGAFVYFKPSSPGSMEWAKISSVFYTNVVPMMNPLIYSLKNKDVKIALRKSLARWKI
In a few lines:
as §1

Assay [8] deals with T8, UniProt A2AVB5.
T8 sequence (whole entry): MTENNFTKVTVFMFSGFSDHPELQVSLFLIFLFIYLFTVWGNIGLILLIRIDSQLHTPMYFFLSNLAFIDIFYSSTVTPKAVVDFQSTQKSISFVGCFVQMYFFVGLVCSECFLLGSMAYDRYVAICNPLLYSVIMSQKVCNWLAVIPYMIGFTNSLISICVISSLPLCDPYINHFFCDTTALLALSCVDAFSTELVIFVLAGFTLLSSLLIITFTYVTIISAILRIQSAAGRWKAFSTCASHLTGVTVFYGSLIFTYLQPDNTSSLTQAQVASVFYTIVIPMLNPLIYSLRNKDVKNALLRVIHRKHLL
Summed up:
as §1

Assay [9] addresses T9, UniProt B2RVX8.
T9 sequence (whole entry): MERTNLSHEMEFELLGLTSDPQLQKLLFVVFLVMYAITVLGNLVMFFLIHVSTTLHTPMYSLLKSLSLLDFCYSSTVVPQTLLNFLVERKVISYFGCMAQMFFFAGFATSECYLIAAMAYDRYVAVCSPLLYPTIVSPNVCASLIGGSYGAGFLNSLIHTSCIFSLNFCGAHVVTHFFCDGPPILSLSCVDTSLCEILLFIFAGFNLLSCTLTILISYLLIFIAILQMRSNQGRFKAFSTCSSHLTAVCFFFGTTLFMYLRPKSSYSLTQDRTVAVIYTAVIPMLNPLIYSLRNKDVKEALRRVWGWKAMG
In a few lines:
as §1

The target in assay [10] is T10, UniProt E9PX47.
T10 sequence (whole entry): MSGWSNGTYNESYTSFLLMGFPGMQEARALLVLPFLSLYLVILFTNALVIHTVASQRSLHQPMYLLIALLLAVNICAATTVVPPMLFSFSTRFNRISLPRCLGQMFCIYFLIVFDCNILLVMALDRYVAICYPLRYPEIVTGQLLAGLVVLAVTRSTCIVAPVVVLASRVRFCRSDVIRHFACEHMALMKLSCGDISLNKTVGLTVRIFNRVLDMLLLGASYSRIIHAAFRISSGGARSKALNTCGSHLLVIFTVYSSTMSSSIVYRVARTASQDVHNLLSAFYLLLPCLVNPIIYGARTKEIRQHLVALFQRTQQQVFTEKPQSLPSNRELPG
In a few lines:
as §1

Assay [11] addresses T11, UniProt K7N609.
T11 sequence (whole entry): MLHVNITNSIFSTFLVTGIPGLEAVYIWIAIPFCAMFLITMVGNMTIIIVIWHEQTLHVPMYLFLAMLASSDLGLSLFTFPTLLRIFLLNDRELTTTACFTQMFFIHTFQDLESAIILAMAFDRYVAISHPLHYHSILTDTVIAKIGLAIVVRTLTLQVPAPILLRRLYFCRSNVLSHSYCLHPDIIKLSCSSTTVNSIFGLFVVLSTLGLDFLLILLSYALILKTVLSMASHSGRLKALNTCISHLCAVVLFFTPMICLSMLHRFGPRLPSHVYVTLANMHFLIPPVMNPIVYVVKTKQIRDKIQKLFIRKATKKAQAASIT
In a few lines:
as §1

The target in assay [12] is UniProt A2AVA9. In a few lines: as §1
Assay [13] has as its target UniProt A2AVC3. In a few lines: as §1
The target in assay [14] is UniProt E9PXH6. In a few lines:
as §1

The target of assay [15] is UniProt E9Q891. Summed up:
as §1

Assay [16] deals with UniProt K7N5T5. Summed up: as §1
Chain of UniProt K7N5T5 (K7N5T5 as listed by the source): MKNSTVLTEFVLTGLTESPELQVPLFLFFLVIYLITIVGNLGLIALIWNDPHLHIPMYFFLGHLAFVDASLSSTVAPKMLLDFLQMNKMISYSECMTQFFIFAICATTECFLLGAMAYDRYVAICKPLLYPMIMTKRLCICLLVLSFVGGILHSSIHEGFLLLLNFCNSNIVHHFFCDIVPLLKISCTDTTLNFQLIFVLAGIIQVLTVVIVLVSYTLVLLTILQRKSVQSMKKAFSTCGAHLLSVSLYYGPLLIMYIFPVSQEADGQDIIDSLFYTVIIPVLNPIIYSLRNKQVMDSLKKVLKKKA

Chain of UniProt A2AVC3 (A2AVC3 as listed by the source): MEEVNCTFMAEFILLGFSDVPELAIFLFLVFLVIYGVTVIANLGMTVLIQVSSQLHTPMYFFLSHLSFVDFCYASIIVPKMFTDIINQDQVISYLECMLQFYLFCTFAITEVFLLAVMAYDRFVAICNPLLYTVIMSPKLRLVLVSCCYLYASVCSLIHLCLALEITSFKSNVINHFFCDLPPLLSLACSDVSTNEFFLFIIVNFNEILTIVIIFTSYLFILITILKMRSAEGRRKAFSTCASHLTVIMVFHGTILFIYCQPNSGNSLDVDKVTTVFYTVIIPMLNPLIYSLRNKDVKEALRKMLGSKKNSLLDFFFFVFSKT
Chain of UniProt E9PXH6 (E9PXH6 as listed by the source): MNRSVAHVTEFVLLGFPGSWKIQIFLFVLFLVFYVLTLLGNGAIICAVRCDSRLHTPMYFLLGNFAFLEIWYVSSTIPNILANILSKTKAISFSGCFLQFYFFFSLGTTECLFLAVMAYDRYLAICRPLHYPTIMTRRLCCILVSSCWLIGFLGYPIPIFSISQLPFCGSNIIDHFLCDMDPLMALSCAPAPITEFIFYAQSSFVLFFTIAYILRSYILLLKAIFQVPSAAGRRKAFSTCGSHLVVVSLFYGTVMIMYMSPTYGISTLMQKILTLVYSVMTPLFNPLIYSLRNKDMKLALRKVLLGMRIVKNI
Chain of UniProt E9Q891 (E9Q891 as listed by the source): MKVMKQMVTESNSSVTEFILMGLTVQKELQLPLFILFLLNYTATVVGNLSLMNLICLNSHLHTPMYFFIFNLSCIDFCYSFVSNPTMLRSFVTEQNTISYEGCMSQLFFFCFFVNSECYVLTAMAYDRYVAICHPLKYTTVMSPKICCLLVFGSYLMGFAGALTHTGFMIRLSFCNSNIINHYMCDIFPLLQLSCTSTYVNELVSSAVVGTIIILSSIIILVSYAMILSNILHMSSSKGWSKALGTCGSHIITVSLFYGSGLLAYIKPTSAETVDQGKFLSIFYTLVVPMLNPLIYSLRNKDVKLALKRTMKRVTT
Chain of UniProt A2AVA9 (A2AVA9 as listed by the source): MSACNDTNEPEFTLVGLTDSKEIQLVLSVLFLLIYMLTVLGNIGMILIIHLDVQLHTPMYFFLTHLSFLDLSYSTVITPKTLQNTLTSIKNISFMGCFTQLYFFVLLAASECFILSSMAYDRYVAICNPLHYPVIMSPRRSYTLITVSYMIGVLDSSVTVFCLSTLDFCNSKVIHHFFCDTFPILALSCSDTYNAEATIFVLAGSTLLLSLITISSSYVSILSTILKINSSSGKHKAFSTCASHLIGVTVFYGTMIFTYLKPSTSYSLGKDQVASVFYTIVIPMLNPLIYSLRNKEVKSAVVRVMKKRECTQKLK

As for `CC(=O)OCCc1ccccc1`, the “odorant receptor agonist call” value in assay [1], in assay [2], in [3], in assay [4], in assay [5] and in assay [6] was “inactive” throughout. For the same compound, the “odorant receptor agonist call” value in assay [7] was “inactive”.
Take `CCCCCCCC(=O)[O-].[H+]`: the “odorant receptor agonist call” value in assay [8], in assay [9], in [10] and in assay [11] was “inactive” each time. Besides, in [6], the “odorant receptor agonist call” value was “active”.
With `C=C(C)C1CCC2(C)OC2C1` (configuration not stated), the “odorant receptor agonist call” value in [1], in assay [2], in assay [3], in [4], in assay [5] and in assay [6] was “inactive” each time. In addition, in [7], the “odorant receptor agonist call” value was “inactive”.
Regarding `CCCCCOC(=O)CCC`, the “odorant receptor agonist call” value in assay [1], in [2], in [3], in assay [4], in [5] and in [6] was “inactive” throughout. In addition, in assay [7], the “odorant receptor agonist call” value was “inactive”.
In the case of `O=c1ccc2ccccc2o1`, the “odorant receptor agonist call” value in assay [12], in assay [8], in [14] and in assay [15] was “active” in each case. Also, the “odorant receptor agonist call” value in assay [13], in assay [9], in assay [6], in assay [16] and in [11] was “inactive” in each case.
Take `CC=C(C)C=O`: the “odorant receptor agonist call” value in [1], in assay [2], in [3], in assay [4], in assay [5] and in assay [6] was “inactive” throughout. Further, in assay [7], the “odorant receptor agonist call” value is “inactive”.
`CCCCCO`: the “odorant receptor agonist call” value in assay [8], in assay [9], in assay [6] and in [11] was “inactive” each time.
`CCC(C(=O)O)c1ccccc1` (configuration not stated): the “odorant receptor agonist call” value in assay [8], in assay [9], in assay [6] and in assay [11] was “inactive” throughout.
In the case of `COc1ccccc1`, the “odorant receptor agonist call” value in [1], in assay [2], in [3], in assay [4], in [5] and in assay [6] was “inactive” each time. In addition, the “odorant receptor agonist call” value in assay [7] was “inactive”.
